# Screening data as filed in PubChem.
# An excerpt weighted towards active compounds, which were near 4.4% of everything screened.
# MPTP inh: blocks calcium-induced mitochondrial swelling | inhibition, % at 10 µM | 1.4% of 360,000 active | isolated mouse mitochondria, Ca2+ swelling absorbance, 30 min;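 active means inhibition of 50% or more, scaled per plate between neutral and stimulator controls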
# SENP1 inh: blocks the human SENP1 SUMO protease catalytic domain | recombinant SENP1 catalytic domain, CyPet-SUMO1-YPet FRET cleavage | inhibition, % at 10 µM | 0.21% of 360,000 active | AID 624204;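 active means inhibition at least 30% at 10 µM, raw YFP signal under a set limit, fluorescence ratio 0.5 to 1.5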
# Target sequence (Q9P0U3 419-644 limits assumed): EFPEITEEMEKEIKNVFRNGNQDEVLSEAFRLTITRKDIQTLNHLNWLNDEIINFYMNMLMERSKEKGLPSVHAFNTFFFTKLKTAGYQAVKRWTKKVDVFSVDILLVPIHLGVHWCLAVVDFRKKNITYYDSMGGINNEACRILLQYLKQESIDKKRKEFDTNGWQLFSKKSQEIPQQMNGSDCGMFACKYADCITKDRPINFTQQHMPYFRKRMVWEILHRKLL
#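 Material – human SENP1 catalytic domain · Input – SENP1 enzyme, 20 pM final · Compound dosing – single concentration of 10 µM compound, 0.5% DMSO final · Timing – enzyme reaction for 50 min at room temperature, dark · Measured by – FRET fluorescence in CFP and YFP emission channels · Control set – no-enzyme wells low, DMSO-plus-enzyme wells high control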
# NR3A LBD binder: modulates the human NR3A ligand-binding domain; NR3A LBD differential scanning fluorimetry, Tm shift; 0% = protein alone, 100% = glycine-bound protein; Tm shift relative to glycine control, % at 25 µM; 2.5% of 340,000 active; AID 1259313;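 active means melting temperature shift of at least 10% of the positive control shift, at one fixed dose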
# EBI2 block: blocks human EBI2 receptor beta-arrestin signaling. EBI2 beta-arrestin recruitment, luminescence, 7a,25-OHC stimulated. inhibition, % at 5 µM. 0.81% of 360,000 active; in the data active means inhibition above about 38%;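 further: enzyme fragment complementation signal reports receptor beta-arrestin coupling in cells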
# Target sequence (P32249 whole entry, looked up, the tested form may be a part): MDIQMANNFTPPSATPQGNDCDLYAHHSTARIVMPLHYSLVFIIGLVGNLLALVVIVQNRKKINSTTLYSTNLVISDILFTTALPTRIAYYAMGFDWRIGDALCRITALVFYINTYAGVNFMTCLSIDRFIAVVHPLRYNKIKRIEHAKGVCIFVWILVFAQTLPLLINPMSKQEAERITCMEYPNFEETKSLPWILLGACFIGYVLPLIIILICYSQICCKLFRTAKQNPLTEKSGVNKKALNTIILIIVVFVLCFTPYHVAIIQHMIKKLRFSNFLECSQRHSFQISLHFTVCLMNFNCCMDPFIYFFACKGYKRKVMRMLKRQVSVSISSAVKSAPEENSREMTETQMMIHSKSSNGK
# Numbers stand for hits; - = inactive; . = no result shown.
SMILES,MPTP inh,SENP1 inh,NR3A LBD binder,EBI2 block
COc1cc(/C=N/n2cnc3c(sc4nc(C)cc(C)c43)c2=O)ccc1O,.,.,26,.
O=C1/C(=C/c2ccc(F)cc2)Oc2cc(OC(=O)N3CCOCC3)ccc21,-,-,-,-
COc1cc(Nc2ccccn2)cc(C(=O)Nc2cccc(C(F)(F)F)c2)c1,-,-,21,-
O=C1Nc2ccccc2/C1=C/C(=O)c1cccs1,-,-,-,43
NC(=O)Cn1nc(C(F)(F)F)c2c1CCCC2,-,-,27,-
COc1ccc(-n2nc([N+](=O)[O-])c(=NCCc3ccc(OC)c(OC)c3)n2O)cc1,-,-,22.9,-
CCCCN1C(=O)C(CC(=O)NCCN2CCOCC2)CC(C(=O)N2CCCCCC2)=C1C (stereo unspecified),-,-,.,-
O=[N+]([O-])c1ccc(Nc2ccc(Cl)cc2)nc1,-,-,11.3,-
CC(=O)Nc1cccc(NC(=O)CSc2nccn2Cc2ccco2)c1,-,-,14,-
COc1ccc(OC)c2c(C)c(C)[nH]c12,-,-,10,-
CC(=O)Nc1nc(COc2ccccc2)cs1,-,-,-,-
NC(=O)C1(c2ccccc2)CCC(=O)N1c1ccccc1 (stereo unspecified),-,-,-,-
COc1ccc(CN2CCCCCC2)cc1Br,-,-,-,-
Cc1cccc(N/N=C(\C#N)S(=O)(=O)C(C)(C)C)c1,-,-,-,-
Cn1nc(CC(=O)Nc2ccc3c(c2)OCCO3)c2ccccc2c1=O,-,-,-,-
CC(c1nnc(SCC(=O)Nc2cccnc2Cl)n1-c1ccccc1)N(C)C (stereo unspecified),-,-,-,-
CC(CC(=O)N1CCN(S(=O)(=O)c2ccc([N+](=O)[O-])cc2)CC1)c1ccccc1 (stereo unspecified),-,-,-,-
CCN(CC)CC(=O)Nc1c(C)cc(C)cc1C,.,.,10.2,.
O=[N+]([O-])c1ccccc1N/N=C/c1ccccc1,-,-,-,-
Cc1ccc(NC(=O)CN(C)CC(=O)Nc2ccccc2C#N)cc1,-,-,-,-
CCOC(=O)N1CCN(C(=O)c2cc(COc3c(F)cccc3F)on2)CC1,-,-,-,-
COc1cccc(C2c3c(oc4ccc(Cl)cc4c3=O)C(=O)N2c2cc(C)on2)c1OC (stereo unspecified),-,-,11,-
COc1ccc(Cl)cc1NC(=O)CSc1nnc(C)c(=O)n1N,-,-,13,-
Cc1noc(/C=C/N(C)C)c1S(=O)(=O)N1CCCC(C(=O)NC2CCCCC2)C1 (stereo unspecified),-,-,-,-
CCCCn1c(N)c(N(CC(C)C)C(=O)C2CCN(C(=O)c3ccc(F)cc3)CC2)c(=O)[nH]c1=O,-,-,-,-
SMILES,MPTP inh,SENP1 inh,NR3A LBD binder,EBI2 block
NC(=O)c1csc(-c2ccncc2)n1,-,-,-,-
CCOC(=O)C1CCCN(C(=O)c2cc3cc(F)ccc3[nH]2)C1 (stereo unspecified),-,-,-,-
CS(=O)(=O)c1ncc(Cl)c(C(=O)Nc2ccc3ccccc3c2)n1,-,-,-,56.9
O=C(NC1CCCCCCC1)c1ccc(Br)o1,-,-,-,-
COC(=O)c1ccccc1NC(=O)Nc1c(C)n(C)n(-c2ccccc2)c1=O,-,-,-,-
Cc1ccc(NC(=O)c2cc3ccccc3o2)cc1Cl,-,-,34.8,-
CCOc1cc(CNC(C)(C)C)ccc1OCC(=O)Nc1cccc(C(F)(F)F)c1,-,-,-,-
CCCC1S/C(=N/N=C/c2ccc(OC)cc2)N(Cc2ccccc2)C1=O (stereo unspecified),-,-,10,-
CC1(C)Cc2c(sc3[nH]c(=O)n(CC(=O)NCC4CCCO4)c(=O)c23)CO1 (stereo unspecified),-,-,-,-
Cc1noc(/C=C/N(C)C)c1S(=O)(=O)N1CCCC(C(=O)N2CCCCC2)C1 (stereo unspecified),-,-,14,-
Cc1ccc(N=CC=C2OC(C)(C)C(C)(C)O2)c(C)c1,-,-,15,-
O=C(/C=C/c1ccccc1Cl)c1ccccc(=O)c1O,-,-,-,-
C=CCOc1ccccc1C(=O)/C=C1/C(=O)Nc2ccccc21,-,-,-,53
COc1cc(/C=C2/SC(=O)N(CC(=O)N3CCCC3)C2=O)ccc1Oc1ccc([N+](=O)[O-])cn1,-,-,13,-
CCOC(=O)c1cnc(-c2ccccc2)nc1Oc1cccc(Cl)c1,-,-,14,-
CCCCOC(=O)c1c(C)oc2ccc(NS(=O)(=O)c3ccc4c5c(cccc35)C(=O)N4)cc12,-,-,15,-
O=C(/C=C/c1ccc(Br)o1)NC(c1ccccc1)c1ccccc1,-,-,19.6,-
Cc1ccc(C(=O)Nc2nc(COc3ccccc3)cs2)s1,-,-,29,-
Cc1oc(CC(C)C)cc1C(=O)Nc1cccc2ccccc12,-,-,25,-
CC(C)Cc1csc(NC(=O)c2ccccc2Cl)c1C(=O)O,-,-,12,-
N/C(=N\OC(=O)/C=C/c1ccccc1Cl)c1ccncc1,-,-,12,-
O=C(O)c1ccccc1-c1ccc(/C=c2\sc3nc4cc(Br)cnc4n3c2=O)o1,-,-,16,-
CSc1ccccc1NC(=O)CO/N=C(\C)c1cc2ccccc2o1,-,-,11,-
Cc1ccc(-c2cc(-c3ccccc3Cl)[nH]n2)c(O)c1,-,-,12,-
O=C(COc1ccccc1)N1CCN(C(=O)c2cccc(F)c2)CC1,-,-,-,-
SMILES,MPTP inh,SENP1 inh,NR3A LBD binder,EBI2 block
O=C(C[C@@H]1CC[C@@H]2[C@H](COC[C@H](O)CN2CCC(F)(F)F)O1)NCc1ccc2c(c1)OCO2,-,-,.,-
CNC(=O)c1ccccc1NC(=O)C1CC(=O)N(c2ccc(OC)cc2)C1 (stereo unspecified),-,-,-,-
O=c1c(Cl)c(N2CCN(c3ccc(F)cc3)CC2)cnn1C12CC3CC(CC(C3)C1)C2,-,-,-,-
O=C(N/N=C/c1ccc[nH]1)c1ccccc1[N+](=O)[O-],-,-,-,-
O=C(Nc1ccc(-c2nc3ccccc3o2)cc1)c1cccnc1,-,-,25,-
CC(=O)NN1C(=O)/C(=C\c2ccc(Br)o2)SC1=S,-,55,-,-
Cn1ccnc1/C(=N\NC(=O)c1ccccc1)c1cccc([N+](=O)[O-])c1,-,-,-,-
COc1ccc(C=C2SC(=S)NC2=O)cc1,-,-,-,-
